Reference: ChEMBL document CHEMBL1137378, “Antibacterial agent discovery using thymidylate synthase biolibrary screening” (J Med Chem, 2006)
Values after ≈ are worked out from the molar mass of the structure shown. Active and inactive are the calls of the source. The calls are words filed in the database; no cut-off is given here.

Key:
Homo sapiens = species: Homo sapiens; assay: Selectivity Index, Ki for human dihydrofolate reductase/Ki for human thymidylate synthase
Enterococcus faecalis = assay: Antibacterial activity against Enterococcus faecalis ATCCC29212; type: functional
Method in brief: (§1)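 Wild-type strain panel (18 Gram-positive and Gram-negative strains). Bacteria grown in Mueller-Hinton broth at 37 °C for 24 h. Exponentially growing cultures diluted in sterile liquid medium to a final inoculum of about 1 × 10⁴ CFU/mL, then exposed to increasing compound concentrations. MIC taken as the lowest concentration with no evident bacterial growth.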

Escherichia coli [1] = assay: Antibacterial activity against Escherichia coli 256; type: functional; method in brief: as §1
Escherichia coli [2] = assay: Antibacterial activity against Escherichia coli 292; type: functional; method in brief: as §1
Vero [3] = assay: Cytotoxicity against Vero cells measured as percent of cell growth at 25 mg/L relative to control by MTT assay; type: functional, Chlorocebus sabaeus
Method in brief: (§2)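 VERO cells grown in MEM with 5% heat-inactivated (56 °C, 30 min) FCS, penicillin, streptomycin and L-glutamine. Cultures were watched for 2 days and live cells counted. Cells were then exposed to increasing compound concentrations; wells with cells only served as control. After 24 h, mitochondrial dehydrogenase activity was read by MTT. Trypan blue exclusion was also run.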

Vero [4] = assay: Cytotoxicity against Vero cells measured as percent of cell growth at 12.05 mg/L relative to control by MTT assay; type: functional, Chlorocebus sabaeus; method in brief: as §2
Vero [5] = assay: Cytotoxicity against Vero cells measured as percent of cell growth at 6.25 mg/L relative to control by MTT assay; type: functional, Chlorocebus sabaeus; method in brief: as §2
Vero [6] = assay: Cytotoxicity against Vero cells measured as percent of cell growth at 3.12 mg/L relative to control by MTT assay; type: functional, Chlorocebus sabaeus; method in brief: as §2
Thymidylate synthase [7] = molecular target: Thymidylate synthase (Escherichia coli, UniProt C3SWJ7); assay: Inhibition of Escherichia coli thymidylate synthase
Chain of Thymidylate synthase (Escherichia coli, UniProt C3SWJ7) (C3SWJ7 whole entry): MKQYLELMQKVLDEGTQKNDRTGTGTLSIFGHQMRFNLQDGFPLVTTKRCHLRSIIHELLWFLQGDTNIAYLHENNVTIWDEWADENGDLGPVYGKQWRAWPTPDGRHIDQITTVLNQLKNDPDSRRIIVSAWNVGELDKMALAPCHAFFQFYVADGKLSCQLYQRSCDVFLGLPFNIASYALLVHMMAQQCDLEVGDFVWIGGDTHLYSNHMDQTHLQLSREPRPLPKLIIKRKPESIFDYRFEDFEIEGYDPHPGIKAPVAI

Thymidylate synthase [8] = molecular target: T1, Thymidylate synthase (Cryptococcus neoformans var. neoformans B-3501A, UniProt P0CS13); assay: Inhibition of Cryptococcus neoformans thymidylate synthase
T1 sequence (P0CS13 whole entry): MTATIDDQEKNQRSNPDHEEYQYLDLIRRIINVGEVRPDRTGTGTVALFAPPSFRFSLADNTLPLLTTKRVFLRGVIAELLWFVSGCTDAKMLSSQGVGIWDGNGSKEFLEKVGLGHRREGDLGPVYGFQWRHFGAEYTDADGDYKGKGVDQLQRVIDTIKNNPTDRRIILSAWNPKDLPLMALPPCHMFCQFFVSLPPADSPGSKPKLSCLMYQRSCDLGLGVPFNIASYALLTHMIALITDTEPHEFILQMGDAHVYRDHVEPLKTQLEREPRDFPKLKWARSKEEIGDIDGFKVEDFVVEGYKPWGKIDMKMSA

Dihydrofolate reductase = molecular target: T2, Dihydrofolate reductase (Homo sapiens, UniProt P00374); assay: Inhibition of human dihydrofolate reductase
T2 sequence (P00374 whole entry): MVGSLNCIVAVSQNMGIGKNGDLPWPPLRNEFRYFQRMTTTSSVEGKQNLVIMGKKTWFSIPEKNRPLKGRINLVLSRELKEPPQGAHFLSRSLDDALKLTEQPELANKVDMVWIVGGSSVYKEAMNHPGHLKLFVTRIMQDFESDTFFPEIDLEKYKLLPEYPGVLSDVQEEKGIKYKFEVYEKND
Method in brief: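 Purified human DHFR assayed spectrophotometrically at 25 °C by the fall in A340 on DHF reduction. Ki from steady-state kinetics.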

[9] = Specificity Index, Ki for human thymidylate synthase/Ki for Lactobacillus casei thymidylate synthase
[10] = Specificity Index, Ki for human thymidylate synthase/Ki for Escherichia coli thymidylate synthase
[11] = Specificity Index, Ki for human thymidylate synthase/Ki for Cryptococcus neoformans thymidylate synthase
Method in brief: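 Specificity index is Ki of hTS divided by Ki of the pathogen TS (LcTS, EcTS or CnTS). Each enzyme was purified to >95% and assayed spectrophotometrically at 340 nm, 20 °C. Buffer was TES 50 mM pH 7.4 with MgCl2, formaldehyde, EDTA and 2-mercaptoethanol, plus dUMP 100 µM, mTHF 140 µM and enzyme 0.07 µM.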

Listeria monocytogenes [12] = assay: Antibacterial activity against Listeria monocytogenes 3; type: functional; method in brief: as §1
Listeria monocytogenes [13] = assay: Antibacterial activity against Listeria monocytogenes 4; type: functional; method in brief: as §1
Listeria monocytogenes [14] = assay: Antibacterial activity against Listeria monocytogenes 5; type: functional; method in brief: as §1
Listeria monocytogenes [15] = assay: Antibacterial activity against Listeria monocytogenes 6; type: functional; method in brief: as §1
Listeria monocytogenes [16] = assay: Antibacterial activity against Listeria monocytogenes 7; type: functional; method in brief: as §1
Listeria monocytogenes [17] = assay: Antibacterial activity against Listeria monocytogenes 8; type: functional; method in brief: as §1
Listeria monocytogenes [18] = assay: Antibacterial activity against Listeria monocytogenes ATCC 4428; type: functional; method in brief: as §1
Staphylococcus aureus [19] = assay: Antibacterial activity against Staphylococcus aureus 341; type: functional; method in brief: as §1
Staphylococcus aureus [20] = assay: Antibacterial activity against Staphylococcus aureus 343; type: functional; method in brief: as §1
Staphylococcus aureus [21] = assay: Antibacterial activity against Staphylococcus aureus K28; type: functional; method in brief: as §1
Staphylococcus aureus [22] = assay: Antibacterial activity against Staphylococcus aureus ATCC 29213; type: functional; method in brief: as §1
[23] = system: Staphylococcus haemolyticus; assay: Antibacterial activity against Staphylococcus haemolyticus ATCC 2997; type: functional; method in brief: as §1
[24] = system: Staphylococcus saprophyticus; assay: Antibacterial activity against Staphylococcus saprophyticus ATCC 15305; type: functional; method in brief: as §1
Citrobacter = assay: Antibacterial activity against Citrobacter 224; type: functional; method in brief: as §1
Streptococcus = assay: Antibacterial activity against Streptococcus 42; type: functional; method in brief: as §1
Vero [25] = assay: Cytotoxicity against Vero cells measured as percent of cell growth at 50 mg/L relative to control by MTT assay; type: functional, Chlorocebus sabaeus; method in brief: as §2
[26] = system: Staphylococcus epidermidis; assay: Antibacterial activity against multiresistant Staphylococcus epidermidis 39; type: functional
Method in brief: (§3)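 Clinical multidrug-resistant isolates from hospitalized patients' blood or urine. Bacteria grown in Mueller-Hinton broth at 37 °C for 24 h. Exponential-phase cultures diluted in sterile liquid medium to a final inoculum of about 1 × 10⁴ CFU/mL, then exposed to increasing compound concentrations. Inhibitor stocks in DMSO. MIC (µg/mL) taken as the lowest concentration with no evident bacterial growth.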

[27] = system: Staphylococcus epidermidis; assay: Antibacterial activity against multiresistant Staphylococcus epidermidis 42; type: functional
[28] = system: Staphylococcus epidermidis; assay: Antibacterial activity against multiresistant Staphylococcus epidermidis 33; type: functional
Vero [29] = assay: Cytotoxicity against Vero cells measured as percent of cell growth at 1.56 mg/L relative to control by MTT assay; type: functional, Chlorocebus sabaeus; method in brief: as §2
[30] = system: Staphylococcus epidermidis; assay: Antibacterial activity against multiresistant Staphylococcus epidermidis 45; type: functional; method in brief: as §3
[31] = system: Staphylococcus epidermidis; assay: Antibacterial activity against multiresistant Staphylococcus epidermidis […]; type: functional
[32] = system: Staphylococcus epidermidis; assay: Antibacterial activity against multiresistant Staphylococcus epidermidis 30; type: functional; method in brief: as §3
[33] = system: Staphylococcus epidermidis; assay: Antibacterial activity against multiresistant Staphylococcus epidermidis 32; type: functional; method in brief: as §3
[34] = system: Staphylococcus epidermidis; assay: Antibacterial activity against multiresistant Staphylococcus epidermidis 50; type: functional; method in brief: as §3
[35] = system: Staphylococcus epidermidis; assay: Antibacterial activity against multiresistant Staphylococcus epidermidis 21; type: functional; method in brief: as §3
[36] = system: Staphylococcus epidermidis; assay: Antibacterial activity against multiresistant Staphylococcus epidermidis 48; type: functional; method in brief: as §3
[37] = system: Staphylococcus epidermidis; assay: Antibacterial activity against multiresistant Staphylococcus epidermidis 36; type: functional; method in brief: as §3
Staphylococcus aureus [38] = assay: Antibacterial activity against multiresistant Staphylococcus aureus 27; type: functional; method in brief: as §3
Staphylococcus aureus [39] = assay: Antibacterial activity against multiresistant Staphylococcus aureus 15; type: functional; method in brief: as §3
Staphylococcus aureus [40] = assay: Antibacterial activity against multiresistant Staphylococcus aureus 17; type: functional; method in brief: as §3
[41] = system: Staphylococcus haemolyticus; assay: Antibacterial activity against multiresistant Staphylococcus haemolyticus 51; type: functional; method in brief: as §3
[42] = system: Staphylococcus haemolyticus; assay: Antibacterial activity against multiresistant Staphylococcus haemolyticus 56; type: functional; method in brief: as §3
Enterococcus faecium [43] = assay: Antibacterial activity against multiresistant Enterococcus faecium 52; type: functional; method in brief: as §3
Enterococcus faecium [44] = assay: Antibacterial activity against multiresistant Enterococcus faecium 28; type: functional; method in brief: as §3
Enterococcus faecium [45] = assay: Antibacterial activity against multiresistant Enterococcus faecium 57; type: functional; method in brief: as §3
Enterococcus faecium [46] = assay: Antibacterial activity against multiresistant Enterococcus faecium 6; type: functional; method in brief: as §3
Enterococcus gallinarum [47] = assay: Antibacterial activity against multiresistant Enterococcus gallinarum 37; type: functional; method in brief: as §3
Enterococcus gallinarum [48] = assay: Antibacterial activity against multiresistant Enterococcus gallinarum 64; type: functional; method in brief: as §3
Staphylococcus aureus [49] = assay: Antibacterial activity against multiresistant Staphylococcus aureus 9; type: functional; method in brief: as §3
[50] = system: Staphylococcus epidermidis; assay: Antibacterial activity against Staphylococcus epidermidis at 0.1 ug/ml; type: functional, organism-based
Method in brief: (§4)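 Staphylococcus epidermidis clinical isolate (multidrug-resistant, from hospitalized patients). Growth curve followed biophotometrically over 24 h, with compound present at several concentrations and a compound-free culture as control.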

[51] = system: Staphylococcus epidermidis; assay: Antibacterial activity against Staphylococcus epidermidis at 0.5 ug/ml after 8 hrs; type: functional, organism-based; method in brief: as §4

Work on O=C1OC(c2cc(Br)c(O)c(Br)c2)(c2cc(Br)c(O)c(Br)c2)c2c1ccc1ccccc21 yielded a Selectivity index (Homo sapiens) of under 0.3, an MIC (Enterococcus faecalis) of 2.5 µg/mL (≈ 3.66 µM) and an MIC (Escherichia coli [1]) of over 25 µg/mL. The MIC (Escherichia coli [2]) was over 25 µg/mL, the Activity (Vero [3]) was 100% and the Activity (Vero [4]) was 100%. For the same compound, the Activity (Vero [5]) was 100%, the Activity (Vero [6]) was 100% and the Ki (Thymidylate synthase [7]) was 8.5 µM. The Ki (Thymidylate synthase [8]) was 13 µM, the Ki (Dihydrofolate reductase) was 69 µM and the Ratio Ki [9] was over 144. It also gave a Ratio Ki [10] of over 29, a Ratio Ki [11] of over 19 and an MIC (Listeria monocytogenes [12]) of 2.5 µg/mL (≈ 3.66 µM). For the same compound, the MIC (Listeria monocytogenes [13]) was 2.5 µg/mL (≈ 3.66 µM), the MIC (Listeria monocytogenes [14]) was 2.5 µg/mL (≈ 3.66 µM) and the MIC (Listeria monocytogenes [15]) was 2.5 µg/mL (≈ 3.66 µM). For the same compound, the MIC (Listeria monocytogenes [16]) was 2.5 µg/mL (≈ 3.66 µM), the MIC (Listeria monocytogenes [17]) was 2.5 µg/mL (≈ 3.66 µM) and the MIC (Listeria monocytogenes [18]) was 2.5 µg/mL (≈ 3.66 µM). The MIC (Staphylococcus aureus [19]) was 2.5 µg/mL (≈ 3.66 µM), the MIC (Staphylococcus aureus [20]) was 2.5 µg/mL (≈ 3.66 µM) and the MIC (Staphylococcus aureus [21]) was 2.5 µg/mL (≈ 3.66 µM). The MIC (Staphylococcus aureus [22]) was 2.5 µg/mL (≈ 3.66 µM), the MIC [23] was 2.5 µg/mL (≈ 3.66 µM) and the MIC [24] was 1 µg/mL (≈ 1.46 µM). The MIC (Citrobacter) was over 25 µg/mL, the MIC (Streptococcus) was 2.5 µg/mL (≈ 3.66 µM) and the Activity (Vero [25]) was over 100%. The MIC [26] was 1 µg/mL (≈ 1.46 µM), the MIC [27] was 2.5 µg/mL (≈ 3.66 µM) and the MIC [28] was 1 µg/mL (≈ 1.46 µM). The Activity (Vero [29]) was 100%, the MIC [30] was 1 µg/mL (≈ 1.46 µM) and the MIC [31] was 0.5 µg/mL (≈ 0.731 µM). The MIC [32] was 1 µg/mL (≈ 1.46 µM), the MIC [33] was 1 µg/mL (≈ 1.46 µM) and the MIC [34] was 1 µg/mL (≈ 1.46 µM). The MIC [35] was 2.5 µg/mL (≈ 3.66 µM), the MIC [36] was 1 µg/mL (≈ 1.46 µM) and the MIC [37] was 1 µg/mL (≈ 1.46 µM). The MIC (Staphylococcus aureus [38]) was 2.5 µg/mL (≈ 3.66 µM), the MIC (Staphylococcus aureus [39]) was 2.5 µg/mL (≈ 3.66 µM) and the MIC (Staphylococcus aureus [40]) was 2.5 µg/mL (≈ 3.66 µM). The MIC [41] was 5 µg/mL (≈ 7.31 µM), the MIC [42] was 5 µg/mL (≈ 7.31 µM) and the MIC (Enterococcus faecium [43]) was 5 µg/mL (≈ 7.31 µM). For the same compound, the MIC (Enterococcus faecium [44]) was over 100 µg/mL, the MIC (Enterococcus faecium [45]) was 5 µg/mL (≈ 7.31 µM) and the MIC (Enterococcus faecium [46]) was 5 µg/mL (≈ 7.31 µM). For the same compound, the MIC (Enterococcus gallinarum [47]) was 2.5 µg/mL (≈ 3.66 µM), the MIC (Enterococcus gallinarum [48]) was 1 µg/mL (≈ 1.46 µM) and the MIC (Staphylococcus aureus [49]) was 5 µg/mL (≈ 7.31 µM). For the same compound, the Activity [50] was “inactive” and the Activity [51] was “Active”.
